Reference: ChEMBL document CHEMBL4382247, “A novel series of napabucasin derivatives as orally active inhibitors of signal transducer and activator of transcription 3 (STAT3)” (Eur J Med Chem, 2019)
Values after ≈ are worked out from the molar mass of the structure shown. Active and inactive are the calls of the source. The calls are words filed in the database; no cut-off is given here.

Experiments:
[1] = Toxicity in BALB/c mouse implanted with mouse CT26 cells assessed as change in body weight at 50 mg/kg, po administered once daily; type: organism-based; conditions: in vivo
In short: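 Mice bearing subcutaneous CT-26 tumours, five per group, given 50mg/kg orally each day in 5% NMP/PEG 400, with an equal-volume vehicle control group. Body weight and behaviour monitored over the treatment period.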

[2] = Cardiotoxicity in BALB/c mouse implanted with mouse CT26 cells assessed as effect on heart morphology by measuring necrosis at 50 mg/kg, po administered once daily by H and E staining based histopathological analysis; type: toxicity, organism-based; conditions: in vivo
In short: (§1)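 CT-26 subcutaneous flank tumour model in male BALB/c mice, five per group, dosed orally at 50mg/kg daily in 5% NMP/95% PEG 400 versus vehicle. After treatment, heart, liver, spleen, lung and kidney collected, sectioned and stained with H&E for histological examination.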

U-251 [3] = assay: Antiproliferative activity against human U251 cells after 72 hrs by MTT assay; type: functional, cell-based; conditions: U-251, 72 h
In short: (§2)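 Cells seeded at 5 × 10^3 per well and cultured 24 h before compound addition at varied concentrations, then grown a further 72 h; 0.5% DMSO as solvent control. MTT (5mg/ml solution) added for 4 h, formazan dissolved in DMSO, absorbance read at 570nm. Each treatment in triplicate; Mean ± SD.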

[4] = Cardiotoxicity in BALB/c mouse implanted with mouse CT26 cells assessed as effect on heart morphology by measuring edema at 50 mg/kg, po administered once daily by H and E staining based histopathological analysis; type: toxicity, organism-based; conditions: in vivo; in short: as §1
PC-3 = assay: Antiproliferative activity against human PC3 cells after 72 hrs by MTT assay; type: functional, cell-based; conditions: PC-3, 72 h; in short: as §2
[5] = target: T1, Signal transducer and activator of transcription 3 (Homo sapiens, UniProt P40763); assay: Inhibition of STAT3 phosphorylation at Y705 residue in human U251 cells at 200 nM after 24 to 48 hrs by sandwich-ELISA; type: cell-based
In short: (§3)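 Cells treated 24 or 48 h. Whole-cell lysates made in lysis buffer with protease inhibitor cocktail. Total STAT3 and p-STAT3 Y705 measured by sandwich ELISA. Three repeats; groups compared with control by paired t-test; means ± S.D.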

[6] = Toxicity in BALB/c mouse implanted with mouse CT26 cells assessed as effect on kidney morphology by measuring necrosis at 50 mg/kg, po administered once daily by H and E staining based histopathological analysis; type: organism-based; conditions: in vivo; in short: as §1
U-251 [7] = assay: Potency index, ratio of napabucasin IC50 to test compound IC50 for human U251 cells; type: functional
[8] = Toxicity in BALB/c mouse implanted with mouse CT26 cells assessed as effect on kidney morphology by measuring cell inflammation at 50 mg/kg, po administered once daily by H and E staining based histopathological analysis; type: organism-based; conditions: in vivo; in short: as §1
[9] = Aqueous solubility of the compound in water at 2 mg after 24 hrs by HPLC analysis; type: physicochemical
In short: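 Aqueous solubility measured by HPLC against calibration standards at 15–125 µg/mL. Values are the mean of at least three determinations ± SD.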

[10] = Cardiotoxicity in BALB/c mouse implanted with mouse CT26 cells assessed as effect on heart morphology by measuring cell inflammation at 50 mg/kg, po administered once daily by H and E staining based histopathological analysis; type: toxicity, organism-based; conditions: in vivo; in short: as §1
CT26 = assay: Antiproliferative activity against mouse CT26 cells after 72 hrs by MTT assay; type: functional, cell-based; conditions: CT26, 72 h; in short: as §2
[11] = Hepatotoxicity in BALB/c mouse implanted with mouse CT26 cells assessed as effect on liver morphology by measuring cell inflammation at 50 mg/kg, po administered once daily by H and E staining based histopathological analysis; type: toxicity, organism-based; conditions: in vivo; in short: as §1
[12] = target: T1, Signal transducer and activator of transcription 3; assay: Binding affinity to recombinant N-terminal His-tagged STAT3 (unknown origin) expressed in baculovirus infected Sf9 insect cells by SPR analysis
In short: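 STAT3 made by baculovirus: bacmid generated in Sf9, virus amplified in Sf9, protein expressed in High Five cells. Purified on Ni-NTA and by gel filtration (>90% pure). Amine-coupled to a CM5 chip. Compound run at 18.75–600 nM in 5% DMSO/PBS on Biacore X100. KD taken from equilibrium fit.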

[13] = target: T1, Signal transducer and activator of transcription 3; assay: Inhibition of STAT3 phosphorylation at Y705 residue in human HepG2 cells at 400 nM after 24 to 48 hrs by sandwich-ELISA; type: cell-based; in short: as §3

T1 sequence (P40763 whole entry): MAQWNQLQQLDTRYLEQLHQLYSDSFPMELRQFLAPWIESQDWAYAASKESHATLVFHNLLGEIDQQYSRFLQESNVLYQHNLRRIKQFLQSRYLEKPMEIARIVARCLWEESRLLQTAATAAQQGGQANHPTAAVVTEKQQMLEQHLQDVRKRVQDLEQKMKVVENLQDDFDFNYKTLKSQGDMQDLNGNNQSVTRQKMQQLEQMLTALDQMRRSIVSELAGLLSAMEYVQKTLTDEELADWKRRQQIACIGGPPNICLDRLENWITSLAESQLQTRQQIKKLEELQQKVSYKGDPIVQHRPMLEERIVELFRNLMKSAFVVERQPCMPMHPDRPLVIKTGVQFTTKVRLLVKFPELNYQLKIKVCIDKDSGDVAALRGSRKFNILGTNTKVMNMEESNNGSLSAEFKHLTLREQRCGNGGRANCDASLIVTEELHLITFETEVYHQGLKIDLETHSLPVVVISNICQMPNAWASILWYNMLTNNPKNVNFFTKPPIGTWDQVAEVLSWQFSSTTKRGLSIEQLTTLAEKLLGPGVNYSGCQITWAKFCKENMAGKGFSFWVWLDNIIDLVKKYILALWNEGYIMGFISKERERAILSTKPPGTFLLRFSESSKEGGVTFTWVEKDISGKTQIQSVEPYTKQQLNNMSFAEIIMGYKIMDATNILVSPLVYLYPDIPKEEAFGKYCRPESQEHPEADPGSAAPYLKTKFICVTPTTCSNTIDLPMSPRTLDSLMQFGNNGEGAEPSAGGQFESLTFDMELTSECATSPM

For `O=C(NCCN1CCCCC1)c1cc2c(o1)C(=O)c1ccccc1C2=O`, the Activity [1] was “Non-Toxic”, the Activity [2] was “Non-Toxic” and the IC50 (U-251 [3]) was 220 nM. For the same compound, the Activity [4] was “Non-Toxic”, the IC50 (PC-3) was 4130 nM and the inhibition [5] was “Active”. The Activity [6] was “Non-Toxic”, the “Ratio IC50” value (U-251 [7]) was >10 and the Activity [8] was “Non-Toxic”. The solubility at 24 h [9] was 201 µM (≈ 70.8 µg/mL), the Activity [10] was “Non-Toxic” and the IC50 (CT26) was 140 nM. For the same compound, the Activity [11] was “Non-Toxic”, the Kd [12] was 110 nM and the inhibition [13] was “Active”.
